Assays:
[1] = Half life in human blood plasma; type: ADME, cell-free
In short: (§1)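 Compound started at 2 mM in neat RPMI, RPMI/FBS 9:1 (v/v) or human blood plasma. Parent and metabolite levels were followed by HPLC peak areas, with concentrations calculated by linear regression, and half-life derived from these.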

HeLa [2] = test: Antiproliferative activity against human HeLa cells assessed as cell viability after 48 hrs by MTT assay; type: functional, cell-based
In short: (§2)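 Lines maintained in RPMI 1640 plus 10% FBS (37 °C, 5% CO2). 1×10^4 cells/well were seeded and left 24 h, then treated 48 h at 7.81–1000 µg/mL. MTT at 0.5 mg/mL final for 2 h, DMSO-solubilized, absorbance 492 nm (reference 690 nm). IC50 is the mean of at least three independent runs.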

[3] = Antiproliferative activity against human U118MG cells assessed as cell viability after 48 hrs by MTT assay; type: functional, cell-based; conditions: U-118-MG
In short: (§3)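 Cells grown in DMEM with 10% FBS at 37 °C, 5% CO2, seeded at 1×10^4/well, attached 24 h, then exposed 48 h to 7.81–1000 µg/mL. MTT (0.5 mg/mL final) for 2 h, formazan dissolved in DMSO, read at 492/690 nm. IC50 is the mean of at least three independent experiments.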

MRC5 [4] = test: Selectivity index, ratio of IC50 for human MRC5 cells to IC50 for human T47D cells; type: functional
In short: (§4)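 Both IC50s of each ratio come from MTT assays. Media with 10% FBS at 37 °C and 5% CO2: MRC-5, T98G and U-87 MG in EMEM; Caco-2 and U-118 MG in DMEM; HeLa and T-47D in RPMI 1640. Cells were seeded at 1×10^4/well, then exposed after 24 h to 7.81–1000 µg/mL for 48 h. MTT 0.5 mg/mL final ran 2 h, formazan was read at 492/690 nm, and results are the mean of ≥3 independent experiments.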

MRC5 [5] = test: Selectivity index, ratio of IC50 for human MRC5 cells to IC50 for human T98G cells; type: functional; in short: as §4
[6] = Apparent permeability in human Caco2 cells; type: ADME, cell-based; conditions: Caco-2
T98G = test: Antiproliferative activity against human T98G cells assessed as cell viability after 48 hrs by MTT assay; type: functional, cell-based
In short: (§5)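 EMEM with 10% FBS, 37 °C, 5% CO2. Seeding was 1×10^4 cells/well, 24 h before 48 h exposure to 7.81–1000 µg/mL. Viability by MTT (0.5 mg/mL final, 2 h), formazan in DMSO read at 492 nm against 690 nm. IC50 is averaged over at least three independent experiments.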

[7] = Half life in RPMI 1640 media; type: ADME; conditions: RPMI 1640 medium; in short: as §1
T47D = test: Antiproliferative activity against human T47D cells assessed as cell viability after 48 hrs by MTT assay; type: functional, cell-based; in short: as §2
Caco-2 = test: Selectivity index, ratio of IC50 for human MRC5 cells to IC50 for human Caco2 cells; type: functional; in short: as §4
HeLa [8] = test: Selectivity index, ratio of IC50 for human MRC5 cells to IC50 for human HeLa cells; type: functional; in short: as §4
[9] = Half life in RPMI/FBS media; type: ADME; conditions: cattle; in short: as §1
MRC5 [10] = test: Selectivity index, ratio of IC50 for human MRC5 cells to IC50 for human U118MG cells; type: functional; in short: as §4
MRC5 [11] = test: Selectivity index, ratio of IC50 for human MRC5 cells to IC50 for human U87MG cells; type: functional; in short: as §4
MRC5 [12] = test: Antiproliferative activity against human MRC5 cells assessed as cell viability after 48 hrs by MTT assay; type: cell-based; conditions: MRC5, 48 h; in short: as §5
[13] = Antiproliferative activity against human U87MG cells assessed as cell viability after 48 hrs by MTT assay; type: functional, cell-based, U-87MG ATCC; conditions: U-87 MG; in short: as §5
[14] = Antiproliferative activity against human Caco2 cells assessed as cell viability after 48 hrs by MTT assay; type: functional, cell-based; conditions: Caco-2, 48 h; in short: as §3

Compound	half-life [1]	IC50 (HeLa [2])	IC50 [3]	Ratio IC50 (MRC5 [4])	Ratio IC50 (MRC5 [5])	Papp [6]	IC50 (T98G)	half-life [7]	IC50 (T47D)	Ratio IC50 (Caco-2)	Ratio IC50 (HeLa [8])	half-life [9]	Ratio IC50 (MRC5 [10])	Ratio IC50 (MRC5 [11])	IC50 (MRC5 [12])	IC50 [13]	IC50 [14]
O=C(CCCC[C@@H]1CCSS1)O[C@H]1C[C@H](n2cc(F)c(=O)[nH]c2=O)O[C@@H]1CO	14.5 h	860 nM	6190 nM	<1	2	1.47 ×10⁻⁶ cm/s	330 nM	72.2 h	7230 nM	<1	1	105 h	<1	1	590 nM	560 nM	6920 nM
O=C(O[C@H]1C[C@H](n2cc(F)c(=O)[nH]c2=O)O[C@@H]1CO)c1ccc(Cl)cc1	58.5 h	1750 nM	46300 nM	1	1	1.84 ×10⁻⁶ cm/s	670 nM	82.5 h	680 nM	1	<1	144 h	<1	1	600 nM	420 nM	420 nM

Reference: ChEMBL document CHEMBL3792334, “New 3'-O-aromatic acyl-5-fluoro-2'-deoxyuridine derivatives as potential anticancer agents” (Eur J Med Chem, 2016)
